Laboratory results: ChEMBL document CHEMBL1137717, “Synthesis and in vitro antiproliferative activity of novel 1-benzhydrylpiperazine derivatives against human cancer cell lines” (Eur J Med Chem, 2009)

Legend:
MCF7 = test: Cytotoxicity against human MCF7 cells assessed as cell survival at 100 uM after 24 hrs by MTT assay relative to control; format: functional; details: MCF7, 24 h, read-out: Survival
Method in brief: (§1)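 Cells grown in DMEM with 10% FCS (HT-29 in McCoy's with 10% FCS), seeded in 96-well plates, and grown 48 h before dosing. Exposed to 100 µM final compound (0.1% DMSO) for 24 h at 37 °C. MTT 1 mg/ml in medium was added for 4 h, formazan dissolved in DMSO, and A570 read. Survival is relative to the 0.1% DMSO control (100%); triplicate, mean ± SD.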

HepG2 = test: Cytotoxicity against human HepG2 cells assessed as cell survival at 100 uM after 24 hrs by MTT assay relative to control; format: functional; details: HepG2, 24 h, read-out: Survival; method in brief: as §1
HT-29 = test: Cytotoxicity against human HT-29 cells assessed as cell survival at 100 uM after 24 hrs by MTT assay relative to control; format: functional; details: HT-29, 24 h, read-out: Survival; method in brief: as §1
HeLa = test: Cytotoxicity against human HeLa cells assessed as cell survival at 100 uM after 24 hrs by MTT assay relative to control; format: functional; details: read-out: Survival; method in brief: as §1
[1] = Cytotoxicity against human NF103 cells assessed as cell survival at 100 uM after 24 hrs by MTT assay relative to control; format: cell-based; details: read-out: Survival; method in brief: as §1

SMILES	viability at 100 µM (MCF7) [%]	viability at 100 µM (HepG2) [%]	viability at 100 µM (HT-29) [%]	viability at 100 µM (HeLa) [%]	viability at 24 h, 100 µM [1] [%]
S=C(Nc1cccc(Cl)c1)N1CCN(C(c2ccccc2)c2ccccc2)CC1	73.6	69.5	69.3	69.8	56.8
S=C(Nc1ccc(Cl)cc1)N1CCN(C(c2ccccc2)c2ccccc2)CC1	66.9	66.2	73.8	73.9	54.8
Fc1ccc(NC(=S)N2CCN(C(c3ccccc3)c3ccccc3)CC2)cc1	43.9	45.4	47.4	48.4	52.7
O=C(N1CCCC1)N1CCN(C(c2ccccc2)c2ccccc2)CC1	71.4	66.2	70.2	64.2	54
O=C(C1CC1)N1CCN(C(c2ccccc2)c2ccccc2)CC1	61	62.9	72	70.3	55.1
O=S(=O)(c1ccccc1)N1CCN(C(c2ccccc2)c2ccccc2)CC1	68.1	66.2	69.3	61.9	57.4
O=S(=O)(CC(F)(F)F)N1CCN(C(c2ccccc2)c2ccccc2)CC1	41.1	47.8	43.6	47.7	54.9
O=C(N1CCOCC1)N1CCN(C(c2ccccc2)c2ccccc2)CC1	68.7	61.9	63.4	53.9	56.1
COc1ccccc1NC(=S)N1CCN(C(c2ccccc2)c2ccccc2)CC1	54.5	61	62.1	56.8	59.7
COc1cccc(NC(=S)N2CCN(C(c3ccccc3)c3ccccc3)CC2)c1	58.7	64.5	64.8	72.8	57.8
S=C(Nc1ccc(Cl)cc1Cl)N1CCN(C(c2ccccc2)c2ccccc2)CC1	45.6	59.2	68.2	45.5	53.5
CC1(C)C2CCC1(CS(=O)(=O)N1CCN(C(c3ccccc3)c3ccccc3)CC1)C(=O)C2 (stereo not given)	61.7	72.6	79.2	65.2	60.4
COc1ccc(NC(=S)N2CCN(C(c3ccccc3)c3ccccc3)CC2)cc1	63.7	48.8	55.6	66	55.9
S=C(Nc1ccccc1Cl)N1CCN(C(c2ccccc2)c2ccccc2)CC1	69.8	71.8	70.8	63.1	59.1
O=C(c1ccno1)N1CCN(C(c2ccccc2)c2ccccc2)CC1	44.2	46.1	47.5	46.8	58.6
O=S(=O)(c1ccc(Cl)cc1F)N1CCN(C(c2ccccc2)c2ccccc2)CC1	64	70.1	76.3	61.9	61
